FLuc stim CS: affects firefly luciferase, flagging false hits in luciferase stimulation screens; P08659; ATPlite luciferase biochemical, luminescence, 10 min; 0 = ATP-free wells, 1 = DMSO control; activation factor at 10 µM; 200,000 tested, under 10 active;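 active = luciferase activation factor, scaled between plate controls, of at least 2 with compound at 10 µM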
Target sequence (P08659 whole entry, looked up): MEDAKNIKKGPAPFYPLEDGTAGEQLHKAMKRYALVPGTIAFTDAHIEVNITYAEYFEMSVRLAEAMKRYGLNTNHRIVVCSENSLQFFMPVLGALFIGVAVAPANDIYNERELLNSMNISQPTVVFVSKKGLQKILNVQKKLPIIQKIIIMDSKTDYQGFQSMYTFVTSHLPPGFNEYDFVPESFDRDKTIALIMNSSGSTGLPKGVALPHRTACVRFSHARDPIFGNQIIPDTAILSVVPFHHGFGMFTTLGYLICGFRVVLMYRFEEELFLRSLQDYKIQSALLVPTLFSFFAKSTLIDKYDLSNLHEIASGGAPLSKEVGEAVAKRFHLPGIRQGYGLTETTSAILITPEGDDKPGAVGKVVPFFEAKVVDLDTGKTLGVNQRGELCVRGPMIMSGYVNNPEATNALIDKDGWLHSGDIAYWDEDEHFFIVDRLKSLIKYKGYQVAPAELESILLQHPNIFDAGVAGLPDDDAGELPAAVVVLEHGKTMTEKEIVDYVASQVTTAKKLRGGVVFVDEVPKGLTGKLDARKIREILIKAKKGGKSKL
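test system = cell-free luciferase reagent | medium = PBS as buffer for the ATP substrate | dosing = test compounds dosed from 2 mM stocks in 100% DMSO | incubation = 10 min at ambient temperature | detection = luminescence measurement of luciferase light output | benchmarks = low control with PBS replacing ATP, high control enzyme plus ATP without compound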
FLuc inh counter: inhibits firefly luciferase, flagging false hits in luciferase inhibition screens; P08659; ATPLite firefly luciferase biochemical luminescence, 10 min; AID 1006; inhibition, % at 10 µM; 1.5% of 200,000 active;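 active = inhibition above about 50% when tested at 10 µM, limit read from the data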
C8 TRAIL sens: sensitizes caspase-8 expressing cells to TRAIL | 1% of 360,000 active | NB7+C8 cells + TRAIL, ATPlite viability luminescence | inhibition (viability loss, TRAIL sensitization), % at 10 µM;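 active = compounds causing at least 50% loss of cell viability in the single-dose screen, relative to plate controls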
PPC-1+TRAIL kill: kills PPC-1 cancer cells in the presence of TRAIL; AID 1443; 0.41% of 220,000 active; cell killing (% activity), % at 4 µM or 5 µM; PPC-1 cells + TRAIL, ATPLite viability luminescence;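 active = cell killing above 50% in the first pass at 4 µM, then a duplicate retest at 5 µM averaging 50% or more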;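 note: plate controls were cells with TRAIL plus DMSO for no effect and medium-only wells lacking cells for full effect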
* = called active by the depositor; . = no result shown. Most compounds without a hit are left out; they make up all but 1.5% or so of the library.

SMILES | FLuc stim CS | FLuc inh counter | C8 TRAIL sens | PPC-1+TRAIL kill
Oc1ccc(/C=N/Nc2nc(-c3cccnc3)nc3ccccc23)c(O)c1 | . | . | 55* | 16
COc1cc(OC)c2c(-c3cccc(-c4ccc(F)c(Cl)c4)c3)cc(=O)oc2c1 | . | . | 16 | .
O=C(Cn1c(Cn2c(-c3cnccn3)nc3ccccc32)nc2ccccc21)c1ccc(OC(F)(F)F)cc1 | . | . | 14 | .
Cc1ccc(S(=O)(=O)NC(CC(C)C)C(=O)N2CCCC2)cc1 (stereo unspecified) | . | . | 4 | .
Brc1ccc(-c2nc3ccccc3s2)s1 | 0.4 | 64* | 24 | 22
O=C(NCc1ccco1)c1ccc2sc([C@@H]3O[C@H](CO)[C@@H](O)[C@H]3O)nc2c1 | . | . | 0 | .
COc1ccc(-c2cc3ccc(OCC(=O)NCC4CCC(C(=O)O)CC4)cc3oc2=O)cc1 (stereo unspecified) | . | . | 59* | .
COc1cccc(NC(=O)c2cccc(C(=O)Nc3cccc(OC)c3)c2)c1 | . | . | 7 | .
O=C(CCl)N1CCN(S(=O)(=O)c2ccc3c(c2)CCC3)CC1 | . | . | 91* | .
CN=c1scc(-c2ccco2)n1/N=C/c1ccc(O)c(O)c1 | 0.1 | 88* | 38 | 29
COc1ccc(C2CC(c3ccc(Br)cc3)=NN2C(=O)CSC2=NN3CCCC(=O)N=C3S2)cc1 (stereo unspecified) | . | . | 93* | .
COc1cccc(-c2cc(C(=O)Nn3cnnc3)c3ccccc3n2)c1 | 0.2 | 82* | 52* | 19
CC(C)COC(=O)c1ccc2c(c1O)C(=O)c1ccccc1C2=O | 0.6 | 39 | 57* | 36
CCN1/C(=C\c2ccc3cc(C)ccc3[n+]2CC)Sc2cc(C)c(C)cc21 | 1 | -1 | 21 | 39
Nc1c(C(=O)N2CCOCC2)sc2nc3c(cc12)CCCC3 | . | . | 57* | .
CC(=O)OCC(=O)C1(O)CCC2C3CC(F)C4=CC(=O)CCC4(C)C3C(O)CC21C (stereo unspecified) | . | . | 0 | .
O=C(N/N=C/c1ccccn1)c1ccccc1 | 0.4 | 56* | 39 | -5
CC1=C2C3OC(=O)C(C)C3CCC2(C)C=CC1=NO (stereo unspecified) | . | . | -6 | .
Cc1ccc(/C=C/c2nnc(-c3cccs3)o2)cc1 | 0.5 | 51* | 21 | 16
O=C(CC1(O)C(=O)N(Cc2cccc3ccccc23)c2ccccc21)c1cccnc1 (stereo unspecified) | 0.3 | 69* | 21 | 2
CCOC1=C2[C@@H](CN(S(=O)(=O)c3ccc(C)cc3)[C@H]2c2ccccc2Cl)[C@H]2C(=O)N(C)C(=O)[C@H]2C1 | . | . | -4 | .
COc1cccc2c1C(CO)N1C(C#N)C3CC(C(=O)O)C(C1C2)N3C (stereo unspecified) | . | . | 59* | 43
O=C(N/N=C/c1cccnc1)c1ccc([N+](=O)[O-])cc1 | 0.3 | 67* | 12 | 26
COc1cccc2sc(Nc3nnc(-c4ccc(F)cc4)o3)nc12 | 0.7 | 28 | 10 | -15
CC(C)C(=O)Nc1ccccc1C(=O)OCC(=O)c1ccc2c(c1)OCCO2 | 0.4 | 62* | 5 | 3
SMILES | FLuc stim CS | FLuc inh counter | C8 TRAIL sens | PPC-1+TRAIL kill
O=C(Nc1ccc(OC(=O)c2ccco2)cc1)c1ccco1 | 0.3 | 66* | 10 | 34
Cn1cccc1C(=O)C(=O)Nc1ccc(Cl)cc1 | 0.4 | 62* | 29 | 31
O=S1(=O)CCOC[C@H](c2ccccc2)N1Cc1cccc(Cl)c1 | . | . | -2 | .
CCC1NC(=O)c2cccnc2-n2c1nc1ccc(F)cc1c2=O (stereo unspecified) | . | . | -2 | .
c1ccc(CNc2nc(NCc3ccccc3)c3ccccc3n2)cc1 | . | . | 53* | 20
O=C(Cn1cnc(S(=O)(=O)N2CCOCC2)c1)Nc1ccc(OC(F)(F)F)cc1 | . | . | 6 | .
Clc1ccc(/C=N/Nc2nnc(Cl)c3ccccc23)cc1 | 0.6 | 42 | 27 | 22
Cc1ccccc1OCc1nc2ccccc2[nH]1 | 0.5 | 53* | 24 | 27
CCCNC(=O)C1(C)CCCN(Cc2ccc3c(c2)OCO3)C1 (stereo unspecified) | . | . | -15 | .
Cc1cccc(CN2CCN(C3CN(Cc4cn(Cc5ccccc5C(F)(F)F)nn4)S(=O)(=O)C3)CC2)c1 (stereo unspecified) | . | . | 0 | .
O=C(Nc1nc2c(Br)cccc2s1)C1CC1 | . | . | 12 | .
CC1=C(C(=O)Nc2ccc(CC(=O)NCc3ccc(OC(C)C)cc3)cc2)SCCO1 | . | . | 56* | .
O=C(C(=O)N1CCCN(Cc2ccc(F)cc2)CC1)c1ccccc1 | . | . | 4 | .
CNC(=O)CSc1nc2cccnc2n1-c1ccc(F)cc1 | . | . | -8 | .
CCOc1ccc(/C=C2/SC(=S)N(n3c(C)ccc3C)C2=O)cc1 | 0.8 | 24 | 50* | 4
Cc1ccc(N(NC(=O)C(O)(c2ccccc2)c2ccccc2)C(=O)CCl)cc1 | 0.9 | 5 | 54* | 30
COc1cccc(/C=C/C(=O)NCc2ccc(S(N)(=O)=O)cc2)c1 | . | . | -8 | 18
CCOC(=O)C1=C(N)n2c(s/c(=C\c3cccnc3)c2=O)=C(C#N)C1c1cccnc1 (stereo unspecified) | . | . | 16 | .
COc1ccccc1-c1cc(C(=O)Nc2cccnc2)no1 | 0.4 | 62* | 43 | 46
C[C@H]1CN([C@@H](C)CO)C(=O)c2cccc(NC(=O)c3ccc(-c4nccs4)cc3)c2O[C@@H]1CN(C)C(=O)NC1CCCCC1 | . | . | 9 | .
COc1ccc(C(=O)c2no[n+]([O-])c2C(=O)c2ccc(OC)cc2)cc1 | 1.1 | -8 | 93* | 19
COc1ccccc1OC(C)C(=O)Nc1ccc(S(=O)(=O)N2CCN(C)CC2)cc1 (stereo unspecified) | . | . | 1 | .
CC(C)NC(=O)C(=O)Nc1cc2c3c(c1)C(C)C(=O)N3CCC2 (stereo unspecified) | . | . | -10 | .
CCOc1ccccc1N(C)S(=O)(=O)c1ccc2c(c1)CC(C)N2C(=O)C1CC1 (stereo unspecified) | . | . | 30 | .
Cn1/c(=N/N=C/c2ccccn2)sc2ccccc21 | 0.4 | 59* | 21 | 22
SMILES | FLuc stim CS | FLuc inh counter | C8 TRAIL sens | PPC-1+TRAIL kill
Cc1cccc(N(C(=O)C(F)(F)F)C(C(=O)NC2CCCCC2)c2cccs2)c1 (stereo unspecified) | 1 | -5 | -3 | 22
O=C(Nc1ccccc1)Nc1ccc(C(=O)N2CCOCC2)cc1 | 0.4 | 55* | 11 | 43
O=C(Nc1ccccc1Cl)C1CCCN(S(=O)(=O)c2ccc(-n3cnnn3)cc2)C1 (stereo unspecified) | . | . | 2 | .
O=C1C(=O)c2cccnc2-c2ncccc21 | . | . | 96* | .
CC[n+]1c(/C=C/c2ccc(OC)c(OC)c2)ccc2ccccc21 | . | . | -12 | .
CCc1ccc(/C=C2\SC(=S)N(CCCC(=O)N(CCO)c3ccccc3)C2=O)cc1 | . | . | 92* | .
CCCN(C)C1CN(Cc2cn(CCCC(=O)OC)nn2)S(=O)(=O)C1 (stereo unspecified) | . | . | 1 | .
CCCN1C=CC(=C/C=C(\C#N)C(=O)OCC)C=C1 | 0.4 | 58* | . | 31
Cc1ccc2nc(C)c(C(=O)NN=C3CCN(C)CC3)n2c1 | 1 | -4 | -12 | 19
O=C(Cn1ncn2c(cc3sccc32)c1=O)NC1CCCC1 | . | . | -7 | .
NC(=O)c1ccc(NC(=O)CN2CCN(Cc3ccccc3)CC2)cc1 | . | . | -7 | .
O=S(=O)(CCNCc1ccco1)NC1CCCCC1 | . | . | -21 | .
COc1ccc(C/C(N)=N/OC(=O)c2cccc([N+](=O)[O-])c2)cc1 | 1 | -1 | 12 | 19
C#CCOCCOCCOCCNc1nc(N2CCN(C(=O)CCCCCCCCCCNC(=O)[C@H]([C@@H](C)CC)n3cc(CCCCN=C(N)N)nn3)CC2)nc(N2CCN(C(=O)CCCCCCCCCCNC(=O)[C@H](CO)n3cc(CCCCCN)nn3)CC2)n1 | . | . | 40 | .
O=C(COc1ccccc1[N+](=O)[O-])Nc1ccc2c(c1)OCO2 | 0.4 | 58* | 23 | 41
O=C(N/N=C/C(Cl)=C/c1ccccc1)c1ccccn1 | 0.2 | 81* | 56* | 45
CCN(CC)C(=O)c1nn(-c2ccccc2)c2c1C1CCC2(C)C1(C)C (stereo unspecified) | 1 | 1 | 51* | -3

High-throughput results deposited in PubChem by Sanford-Burnham Center for Chemical Genomics.
